Legend:
Nitric oxide synthase 3 [1] = molecular target: T1, Nitric oxide synthase 3 (Bos taurus, UniProt P29473); assay: Inhibitory concentration tested against bovine endothelial nitric oxide synthase (eNOS)
T1 sequence (P29473 whole entry): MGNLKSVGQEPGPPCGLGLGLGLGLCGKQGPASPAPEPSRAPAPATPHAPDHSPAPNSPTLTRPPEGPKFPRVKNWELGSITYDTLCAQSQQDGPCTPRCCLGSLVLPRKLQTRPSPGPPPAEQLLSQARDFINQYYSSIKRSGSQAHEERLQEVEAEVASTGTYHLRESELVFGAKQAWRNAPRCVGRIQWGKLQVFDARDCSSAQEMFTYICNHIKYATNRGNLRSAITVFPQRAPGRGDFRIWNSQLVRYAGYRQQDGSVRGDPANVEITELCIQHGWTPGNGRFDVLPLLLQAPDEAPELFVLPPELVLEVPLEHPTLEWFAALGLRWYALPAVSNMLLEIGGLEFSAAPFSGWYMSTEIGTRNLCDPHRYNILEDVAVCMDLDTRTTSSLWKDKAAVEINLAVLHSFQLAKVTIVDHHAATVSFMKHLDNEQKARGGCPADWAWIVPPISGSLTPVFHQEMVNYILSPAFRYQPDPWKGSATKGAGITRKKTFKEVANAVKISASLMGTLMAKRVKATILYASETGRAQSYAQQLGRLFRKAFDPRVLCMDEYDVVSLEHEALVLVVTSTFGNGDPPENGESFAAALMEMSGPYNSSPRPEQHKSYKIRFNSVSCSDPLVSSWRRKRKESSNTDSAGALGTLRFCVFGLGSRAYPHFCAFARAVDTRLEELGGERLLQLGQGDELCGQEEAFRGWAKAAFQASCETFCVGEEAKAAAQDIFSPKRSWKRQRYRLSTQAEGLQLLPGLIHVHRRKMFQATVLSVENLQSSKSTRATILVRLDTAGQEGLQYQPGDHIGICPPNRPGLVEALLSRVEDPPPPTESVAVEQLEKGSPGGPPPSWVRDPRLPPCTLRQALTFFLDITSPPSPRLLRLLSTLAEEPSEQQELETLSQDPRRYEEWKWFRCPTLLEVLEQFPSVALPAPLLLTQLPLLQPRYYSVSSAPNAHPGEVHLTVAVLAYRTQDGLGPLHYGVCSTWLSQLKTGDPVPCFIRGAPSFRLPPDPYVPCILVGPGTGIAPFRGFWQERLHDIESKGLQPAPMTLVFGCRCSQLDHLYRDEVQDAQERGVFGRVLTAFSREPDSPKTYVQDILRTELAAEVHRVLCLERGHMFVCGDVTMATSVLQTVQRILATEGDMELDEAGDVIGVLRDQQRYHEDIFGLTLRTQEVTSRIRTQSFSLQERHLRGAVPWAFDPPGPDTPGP
Method in brief: (§1)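 NOS activity measured as enzymatic conversion of [3H]L-arginine into [3H]L-citrulline; inhibition taken as the reduction of this conversion. Both constitutive isoforms (neuronal and endothelial) were assayed, and the nNOS/eNOS selectivity was calculated from the two results.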

Nitric oxide synthase 1 [2] = molecular target: T2, Nitric oxide synthase 1 (Rattus norvegicus, UniProt P29476); assay: Inhibitory concentration tested against neuronal nitric oxide synthase (nNOS ) from rat cerebellum; assay type: tissue-based
T2 sequence (P29476 whole entry): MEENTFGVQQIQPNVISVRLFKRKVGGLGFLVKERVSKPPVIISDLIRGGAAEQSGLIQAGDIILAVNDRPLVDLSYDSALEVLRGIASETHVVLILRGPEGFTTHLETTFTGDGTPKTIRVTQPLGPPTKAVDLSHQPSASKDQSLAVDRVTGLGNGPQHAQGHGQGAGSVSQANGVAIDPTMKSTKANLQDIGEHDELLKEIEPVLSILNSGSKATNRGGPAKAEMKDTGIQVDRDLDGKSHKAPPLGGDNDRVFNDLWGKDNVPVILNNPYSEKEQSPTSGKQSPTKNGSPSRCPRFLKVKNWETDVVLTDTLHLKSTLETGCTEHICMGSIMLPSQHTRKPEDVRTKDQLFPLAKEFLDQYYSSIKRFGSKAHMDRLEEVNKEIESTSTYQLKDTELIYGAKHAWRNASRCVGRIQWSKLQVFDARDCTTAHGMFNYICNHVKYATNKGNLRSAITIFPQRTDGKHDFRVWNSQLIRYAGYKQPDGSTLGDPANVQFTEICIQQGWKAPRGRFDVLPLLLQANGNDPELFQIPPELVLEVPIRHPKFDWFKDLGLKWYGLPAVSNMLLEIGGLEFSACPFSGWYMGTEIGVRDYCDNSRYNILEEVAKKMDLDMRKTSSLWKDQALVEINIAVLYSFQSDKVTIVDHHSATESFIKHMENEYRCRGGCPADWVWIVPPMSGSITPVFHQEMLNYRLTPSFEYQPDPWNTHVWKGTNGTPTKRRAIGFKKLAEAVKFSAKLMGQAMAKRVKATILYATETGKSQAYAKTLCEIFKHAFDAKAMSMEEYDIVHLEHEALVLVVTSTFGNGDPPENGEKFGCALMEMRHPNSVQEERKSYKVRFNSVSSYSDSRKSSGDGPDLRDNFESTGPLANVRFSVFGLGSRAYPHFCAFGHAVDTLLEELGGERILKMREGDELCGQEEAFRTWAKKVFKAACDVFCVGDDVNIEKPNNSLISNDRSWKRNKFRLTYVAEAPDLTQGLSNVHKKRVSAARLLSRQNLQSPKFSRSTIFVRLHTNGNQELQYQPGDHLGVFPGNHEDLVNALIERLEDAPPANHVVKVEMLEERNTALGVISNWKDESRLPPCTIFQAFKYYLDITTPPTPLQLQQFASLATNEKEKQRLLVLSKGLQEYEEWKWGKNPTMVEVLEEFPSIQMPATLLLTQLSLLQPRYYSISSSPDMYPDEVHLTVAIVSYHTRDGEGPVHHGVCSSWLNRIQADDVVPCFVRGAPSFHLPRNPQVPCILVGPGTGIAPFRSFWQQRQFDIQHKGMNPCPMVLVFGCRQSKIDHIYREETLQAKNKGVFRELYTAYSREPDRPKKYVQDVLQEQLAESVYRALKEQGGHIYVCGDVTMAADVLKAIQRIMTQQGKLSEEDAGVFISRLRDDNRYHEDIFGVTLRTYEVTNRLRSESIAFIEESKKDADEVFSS

[3] = molecular target: T3, Nitric oxide synthase 3 (Bos taurus) (UniProt P29473); assay: Selectivity ratio for inhibition of Endothelial Nitric oxide synthase to that of Neuronal Nitric oxide synthase in rat
T3 sequence (whole entry): T1 sequence (P29473 whole entry)
Method in brief: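 Ratio of inhibitory activity on the two constitutive NOS isoforms, eNOS and nNOS. Inhibition on each isoform was measured as the effect on NOS conversion of [3H]L-arginine to [3H]L-citrulline.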

Rattus norvegicus [4] = species: Rattus norvegicus; assay: Antioxidant potency of compound was assessed for their ability to inhibit [Fe2+] induced lipid peroxidation in rat brain microsomes; assay type: functional
Nitric oxide synthase 1 [5] = molecular target: T2, Nitric oxide synthase 1; assay: Inhibitory concentration tested against neuronal nitric oxide synthase (nNOS ) from rat cerebellum; Not active; assay type: tissue-based; method in brief: as §1
Nitric oxide synthase 3 [6] = molecular target: T1, Nitric oxide synthase 3; assay: Inhibitory concentration tested against bovine endothelial nitric oxide synthase (eNOS); Not active; method in brief: as §1
Rattus norvegicus [7] = species: Rattus norvegicus; assay: Antioxidant potency of compound was assessed for their ability to inhibit [Fe2+] induced lipid peroxidation in rat brain microsomes; Not active; assay type: functional

## CC(C)(C)c1cc(CCCNCc2cccc(NC(=N)c3cccs3)c2)cc(C(C)(C)C)c1O
Nitric oxide synthase 3 [1]
  IC50: 4.9 µM
Nitric oxide synthase 1 [2]
  IC50: 0.47 µM
[3]
  Selectivity ratio: 10.4
Rattus norvegicus [4]
  IC50: 0.4 µM

## CC(C)(C)c1cc(CCNCc2cccc(N=C(N)c3cccs3)c2)cc(C(C)(C)C)c1O
Nitric oxide synthase 3 [1]
  IC50: 15.5 µM
Nitric oxide synthase 1 [2]
  IC50: 1.4 µM

## N=C(Nc1ccc(CCN)cc1)c1cccs1
Nitric oxide synthase 3 [1]
  IC50: 25 µM
Nitric oxide synthase 1 [2]
  IC50: 0.08 µM
[3]
  Selectivity ratio: 312

## N=C(Nc1ccc(CN)cc1)c1cccs1
Nitric oxide synthase 3 [1]
  IC50: 37.1 µM
Nitric oxide synthase 1 [2]
  IC50: 0.2 µM
[3]
  Selectivity ratio: 195

## CC(C)c1cc(CCCNCc2cccc(NC(=N)c3cccs3)c2)cc(C(C)C)c1O
Nitric oxide synthase 3 [1]
  IC50: 8.1 µM
Nitric oxide synthase 1 [2]
  IC50: 0.12 µM
[3]
  Selectivity ratio: 67.5
Rattus norvegicus [4]
  IC50: 0.4 µM

## CC(C)(C)c1cc(CNCc2cccc(NC(=N)c3cccs3)c2)cc(C(C)(C)C)c1O
Nitric oxide synthase 3 [1]
  IC50: 15.7 µM
Nitric oxide synthase 1 [2]
  IC50: 1.6 µM
[3]
  Selectivity ratio: 9.8
Rattus norvegicus [4]
  IC50: 4.9 µM

## N=C(Nc1ccccc1)c1cccs1
Nitric oxide synthase 3 [1]
  IC50: 13.9 µM
Nitric oxide synthase 1 [2]
  IC50: 2.2 µM
[3]
  Selectivity ratio: 6.3

## Cc1cc(C(C)(C)C)c(O)c(C(C)(C)C)c1 [BUTYLATED HYDROXYTOLUENE]
Nitric oxide synthase 1 [5]
  IC50: Not Active
Nitric oxide synthase 3 [6]
  IC50: Not Active
Rattus norvegicus [4]
  IC50: 32.5 µM

## Cl.Cl.Cl.N=C(Nc1ccc(CCNCc2cccc(Cl)c2)cc1)c1cccs1
Rattus norvegicus [7]
  IC50: Not Active
Nitric oxide synthase 3 [1]
  IC50: 7.2 µM
Nitric oxide synthase 1 [2]
  IC50: 0.12 µM
[3]
  Selectivity ratio: 60

## CC(C)(C)c1cc(CCNCc2cccc(NC(=N)c3cccs3)c2)cc(C(C)(C)C)c1O
[3]
  Selectivity ratio: 11.1
Rattus norvegicus [4]
  IC50: 2.4 µM

## N=C(Nc1cccc(CN)c1)c1cccs1
Nitric oxide synthase 3 [1]
  IC50: 24.2 µM
Nitric oxide synthase 1 [2]
  IC50: 0.05 µM
[3]
  Selectivity ratio: 484

## N/C(=N/c1ccc(N)cc1)c1cccs1
Nitric oxide synthase 3 [1]
  IC50: > 100 µM
Nitric oxide synthase 1 [2]
  IC50: 18 µM
[3]
  Selectivity ratio: > 5.5

Reference: ChEMBL document CHEMBL1136261, “Novel inhibitors of neuronal nitric oxide synthase with potent antioxidant properties” (Bioorg Med Chem Lett, 2003)
